Compound activity (PubChem)
MrgX1 allo act: positive allosteric modulators of MrgX1, primary screen, HEK293 cells, Fluo-4 calcium flux. 310,000 tested, 0.63% active. B-score at 10 µM. Mas-related G-protein coupled receptor member X1 (Homo sapiens), Q96LB2. FDSS; hits give high values;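 active = plate-corrected calcium response at least 3 library SD above typical, normal starting fluorescence, not activating the receptor alone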;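 also: compound read alongside a low EC10 to EC30 dose of BAM8-22 agonist; peak minus trough fluorescence over baseline measured at the second addition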
Target sequence (Q96LB2 whole entry, looked up): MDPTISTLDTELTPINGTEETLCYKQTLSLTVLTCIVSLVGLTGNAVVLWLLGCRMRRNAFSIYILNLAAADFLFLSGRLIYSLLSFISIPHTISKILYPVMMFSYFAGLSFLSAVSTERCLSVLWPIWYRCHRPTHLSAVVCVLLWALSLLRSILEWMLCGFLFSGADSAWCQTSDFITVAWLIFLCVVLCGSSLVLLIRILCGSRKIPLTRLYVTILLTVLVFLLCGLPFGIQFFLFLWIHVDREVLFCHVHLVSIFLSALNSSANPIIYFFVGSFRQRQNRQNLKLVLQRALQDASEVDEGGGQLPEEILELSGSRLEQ
RGS4 block: RGS4 inhibitors, primary screen, cell-based, HEK293 M3R inducible RGS4, calcium flux. Regulator of G-protein signaling 4 (Homo sapiens), P49798. Fluo-4 calcium flux; hits give high values; triggered by carbachol at its EC20. B-score at 10 µM. 310,000 tested, 0.45% active;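 active = B-score, a plate-corrected calcium signal, over three deviations above library mean, with baseline fluorescence within five deviations of library mean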;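 also: RGS4 expression induced by doxycycline in cells with stable M3 receptor; B-score is computed from the integrated fluorescence ratio over baseline after carbachol; higher B-score means a larger calcium signal and so more RGS4 inhibition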
Target sequence (P49798 whole entry, looked up): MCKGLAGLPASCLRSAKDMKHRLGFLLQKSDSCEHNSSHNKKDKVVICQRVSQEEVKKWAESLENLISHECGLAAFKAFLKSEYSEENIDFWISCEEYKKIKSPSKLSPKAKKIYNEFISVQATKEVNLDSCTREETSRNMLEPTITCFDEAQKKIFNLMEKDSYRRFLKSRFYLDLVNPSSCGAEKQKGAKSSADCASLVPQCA
RGS4 act: RGS4 potentiators or activators, primary screen, cell-based, HEK293 M3R inducible RGS4, calcium flux | carbachol calcium flux Fluo4; hits give low values | B-score at 10 µM | 310,000 tested, 0.92% active;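 active = B-score of the integrated calcium signal more than 4 SD below the library mean, with starting fluorescence not abnormally high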;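 also: negative B-score means reduced calcium response which marks RGS4 activation or potentiation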
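Test system: HEK293 cells with stable M3R and inducible RGS4; also added: carbachol at ECmax as muscarinic agonist stimulus; schedule: dye loading 30 min 37 °C, buffer rest 30 min RT; technique: kinetic calcium fluorescence imaging with Fluo4-AM dye, 2 µM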
MrgX1 agonist: agonists of human MrgX1 receptor, primary screen, HEK293 cells, Fluo-4 calcium flux. Mas-related G-protein coupled receptor member X1 (Homo sapiens), Q96LB2. Fluo-4 calcium fluorescence, agonist mode; hits give high values. 310,000 tested, 0.44% active. AID 588627, 2011. B-score at 10 µM;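 active = calcium response B-score plate-corrected fluorescence ratio at least 3 library SD, with starting fluorescence B-score inside 5 SD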
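Material: HEK293 cells stably expressing human MrgX1 receptor | Quantity: 15,000 cells per well | Times: Cells plated overnight, dye loaded 0.5 h 37 °C, 0.5 h room temperature | Measured by: Kinetic Fluo-4 NW fluorescence of intracellular calcium | Control set: Positive and negative controls per plate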
MrgX1 antagonist: antagonists of human MrgX1 receptor, primary screen, HEK293 cells, Fluo-4 calcium flux; Mas-related G-protein coupled receptor member X1 (Homo sapiens), Q96LB2; BAM8-22 antagonism; hits give low values; B-score at 10 µM; 310,000 tested, 1.3% active; AID 588676, 2011;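 active = calcium-response B-score plate-corrected more than 3 library SD below zero, starting fluorescence within 5 deviations, no agonist response on first addition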;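 also: peak minus trough fluorescence over baseline after final BAM8-22 challenge near maximal dose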
Numbers stand for hits; - = inactive; . = no result given. This is a sample that favours compounds with a hit; in the whole collection about 3.5% have one here.

SMILES	MrgX1 allo act	RGS4 block	RGS4 act	MrgX1 agonist	MrgX1 antagonist
CCOc1ccc(C(Nc2cccnc2)c2cc(Cl)c3cccnc3c2O)cc1 (configuration not stated)	-	-	-8.3	-	-
Cc1cc(C)c2c(CN3CC(C)OC(C)C3)cc(=O)oc2c1C (configuration not stated)	-	-	-	-	-
CCOc1nc(C)ccc1-c1noc(-c2ccncc2)n1	-	-	-	-	-
CCOC(=O)c1c(NC(C)=O)sc2c(OCC(O)CN(CC)CC)c(Br)ccc12 (configuration not stated)	-	-	-7.6	-	-
O=C1CCCc2nc(N3CCN(Cc4ccccc4)CC3)ncc21	-	-	-	-	-
CC(C)c1ccc2c(c1)CCC1C(C)(CN)CCCC21C (configuration not stated)	-	-	-	46	-
Cc1[nH]c(=O)[nH]c(=O)c1CSCC(=O)OCC(=O)Nc1ccccn1	-	-	-	-	-
O=C(CN(Cc1ccccc1)S(=O)(=O)c1ccc2c(c1)OCCO2)N/N=C/c1ccc(F)cc1	-	-	-	-	-
CCN1C(=O)/C(=C\N2CCCCCC2)SC1=S	-	-	-8.3	-	-
COc1ccc(/C(N)=N/OC(=O)c2ccc(Br)o2)cc1	-	-	-	-	-
COc1ccc(CN2CCN(CC=C(C)C)C(CCO)C2)cc1Cn1cccn1 (configuration not stated)	-	-	-	28.2	-
Cc1cc[n+](-c2[nH]c(=O)sc2/C=N/NC([S-])=Nc2ccccc2)cc1	-	-	-	-	-
CCN1CCN(Cc2c(O)ccc3c2O/C(=C\c2ccccc2)C3=O)CC1	-	-	-8.3	-	-
C=CCOc1ccc(/C=N/NC(=O)c2cc3c(OC)cc(OC)cc3[nH]2)cc1	-	-	-8.13	-	-
CCC(C)Sc1cc(-c2nc3ccc(C)cn3c2NCc2ccccc2)ccc1OC (configuration not stated)	-	-	-	-	-
Cc1cccc(C(=O)NC(=S)NNC(=O)COc2c(C)cccc2C)c1	-	-	-	26.7	-
COc1ccccc1C(=O)Nc1ccc2c(c1)nc1n2CCN(C2CCCCC2)C1	-	-	-	-	-
COC(=O)C(=Cc1ccccc1[N+](=O)[O-])C(=O)OC	-	-	-	50	-
COc1ccc(N2C(=O)[C@@H]3[C@H](C2=O)[C@H]2c4ccccc4C=CN2[C@@H]3C(=O)Nc2ccccc2)cc1	-	.	.	-	-7.1
O=C(C1CCCN(Cc2ccc3c(c2)OCO3)C1)N1CCCC1 (configuration not stated)	-	-	-	-	-
CN1/C(=C\C=N\NC(=O)c2ccc(O)cc2)C(C)(C)c2ccccc21	-	-	-	-	-
Cc1cc(C)c(S(=O)(=O)NCc2ccncc2)c(C)c1	-	-	-	-	-
Cc1ccccc1-c1nc(CS(=O)CC(=O)NCc2ccccc2)c(C)o1 (configuration not stated)	-	-	-	-	-
Cc1ccc(-c2nc(CSc3nc4ccccc4c(=O)n3C)cs2)cc1	-	-	-7.02	-	-
Cc1ccc(OCCCCN2CCC(C)CC2)cc1	-	-	-7.2	-	-
SMILES	MrgX1 allo act	RGS4 block	RGS4 act	MrgX1 agonist	MrgX1 antagonist
COc1ccc2c(CC(=O)O)cc(=O)oc2c1	-	-	-	-	-
CC(C)C(=O)Nc1cccc(-c2nc3ncccc3o2)c1	-	-	-	-	-
Cc1ccc(-n2c(C)nc3ccsc3c2=O)cc1	-	-	-	-	-
Cc1c(C(=O)NCCCN2CCOCC2)sc2nc(-c3ccccc3)cn12	-	-	-	-	-7.3
O=C(N=C1SC2CS(=O)(=O)CC2N1c1cccc(Cl)c1)C1CCCO1 (configuration not stated)	-	-	-	-	-
CCOC(=O)N1CCN(C(=O)c2cn(CC)c3cc(N4CCN(C)CC4)c(F)cc3c2=O)CC1	-	-	-	-	-7.59
O=C(CNC(=S)NC(=O)c1ccccc1)c1ccccc1	-	-	-	-	-
CN(C)c1ccc(/C=N/NC(=O)CSc2ccccn2)cc1	-	-	-	-	-
CCCCCCCC/C=C\CCCCCCCC(=O)NCCO	-	.	.	-	-
Cc1c([N+](=O)[O-])cc(S(=O)(=O)Nc2ccc(-c3ccc(N4CCCC4)nn3)cc2)cc1[N+](=O)[O-]	-	-	-	-	-
N#Cc1c(N(CCO)CCO)nc(N)c2c(N)nc3c(c12)CC(=O)N3Cc1cccs1	-	-	-	-	-4.5
COCCNC(=O)c1ccc(CN2CCc3ccccc3C2)cc1	-	-	-	-	-
Cc1ccc2c(c1)N(C(=O)CSc1nncn1C)C(C)(C)c1ssc(=S)c1-2	-	-	-8.7	-	-
Cc1ccc(CSc2nc3ccccc3cc2C=O)cc1	-	-	-8.3	-	-
O=C(Nc1ccc(F)cc1)C1CCCN(c2cnccn2)C1 (configuration not stated)	-	-	-	-	-
CC1=Nc2ccccc2/C1=C/c1sc(=N)n(-c2nccs2)c1O	-	-	-	46	-
Cc1ccc(-c2nnn(CC(=O)N(c3cccc(F)c3)C(C(=O)NC3CCCC3)c3ccco3)n2)o1 (configuration not stated)	-	-	-	-	-6.58
Cc1cc(C)cc(OCC(=O)Nc2cccc(-c3nnc(-c4ccco4)o3)c2)c1	-	-	-7.6	-	-
Cc1ccc(C(=O)/C=C/c2cc(Br)cc(Br)c2O)o1	-	-	-	-	-5.3
CC1=[N+](C)N(c2ccccc2)C(=O)C1N=Cc1ccccc1Cl (configuration not stated)	-	-	-	-	-
Cc1cc(NC(=O)C(C)C)ncc1NC(=O)Cc1ccccc1	-	-	-	-	-
CCn1c(C)nc2cc(C(=O)NNC(=S)NC(=O)c3ccccc3)ccc21	7.4	-	-	-	-
NNC(=O)Nc1cccc(C(F)(F)F)c1	11.9	-	-	-	-
CN1CCN(C(=S)NC(=O)c2ccc(Br)cc2)CC1	-	-	-	-	-
CC1CCN(c2nc3ccccc3nc2C(C#N)C(=O)NC2CCCCC2)CC1 (configuration not stated)	-	-	-	-	-
CCOc1ccccc1C(=O)Nc1cccc(-c2nnc(-c3ccccc3)o2)c1	-	-	-7.16	-	-
CN1CCN(CCCNC(=O)c2ccc(/C=C3\Sc4ccccc4N(Cc4ccccc4F)C3=O)cc2)CC1	.	-	-	.	.
CC(C)Cc1ccc(-c2cc(=O)[nH][nH]2)cc1	-	-	-	-	-
CCOc1ccc(/C=C2/SC(=O)NC2=S)cc1	-	-	-	32.2	-
CNC(=O)c1ccc(-c2sc3nc(N4CCOCC4)c4c(c3c2N)CCCC4)o1	12.1	-	-	-	-
